Results gathered from unrelated publications.
Each line is one published result; the experiments were not run side by side.
Target: Serine/threonine-protein kinase Nek9 (NEK9, Homo sapiens, UniProt Q8TD19)
One construct used (Q8TD19 1-979): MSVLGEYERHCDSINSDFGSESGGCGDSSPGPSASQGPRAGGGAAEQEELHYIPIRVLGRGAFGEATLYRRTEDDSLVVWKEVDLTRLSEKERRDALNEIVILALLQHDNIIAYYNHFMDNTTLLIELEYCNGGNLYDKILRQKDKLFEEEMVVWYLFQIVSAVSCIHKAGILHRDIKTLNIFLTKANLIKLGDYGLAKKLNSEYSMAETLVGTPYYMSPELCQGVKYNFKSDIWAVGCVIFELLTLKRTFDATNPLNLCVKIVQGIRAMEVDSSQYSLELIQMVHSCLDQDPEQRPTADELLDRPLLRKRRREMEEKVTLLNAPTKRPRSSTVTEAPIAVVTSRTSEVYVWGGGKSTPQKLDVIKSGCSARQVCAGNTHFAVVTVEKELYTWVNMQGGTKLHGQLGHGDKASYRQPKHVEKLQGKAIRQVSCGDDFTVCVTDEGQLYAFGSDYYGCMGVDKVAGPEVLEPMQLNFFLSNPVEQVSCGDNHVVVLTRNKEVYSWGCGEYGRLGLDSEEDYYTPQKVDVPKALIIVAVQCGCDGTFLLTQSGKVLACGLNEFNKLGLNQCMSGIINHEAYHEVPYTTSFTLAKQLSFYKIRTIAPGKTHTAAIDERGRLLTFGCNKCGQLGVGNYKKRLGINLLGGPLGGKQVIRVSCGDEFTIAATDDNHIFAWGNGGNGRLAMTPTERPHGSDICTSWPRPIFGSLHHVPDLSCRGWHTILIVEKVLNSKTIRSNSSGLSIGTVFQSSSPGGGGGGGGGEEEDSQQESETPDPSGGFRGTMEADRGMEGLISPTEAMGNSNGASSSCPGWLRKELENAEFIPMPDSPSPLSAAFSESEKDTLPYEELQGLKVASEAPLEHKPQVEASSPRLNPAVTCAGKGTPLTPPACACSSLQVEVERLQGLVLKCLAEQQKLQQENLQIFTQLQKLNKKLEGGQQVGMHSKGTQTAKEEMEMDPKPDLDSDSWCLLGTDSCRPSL

SMILES	test	conditions	quantity	value
CC(C)(O)[C@H]1CC[C@H](Nc2ccc3ncc(-c4cccc(C(F)(F)F)c4)n3n2)CC1	enzyme activity, inhibitor	1 µM	remaining activity	79.5%
N#CCCc1ccc2c(c1)-c1[nH]c3ccc([N+](=O)[O-])cc3c1CC(=O)N2	cell-free assay	0.5 µM	remaining signal	103%
Cc1ccc(NC(=O)c2ccc(C)c(C(F)(F)F)c2)cc1C#Cc1nn(C2CCC(O)CC2)c2ncnc(N)c12 (centres unmarked)	cell-free assay	10 µM	remaining signal	59%
CS(=O)(=O)CCNCc1ccc(-c2ccc3ncnc(Nc4ccc(OCc5cccc(F)c5)c(Cl)c4)c3c2)o1	cell-free assay	0.5 µM	remaining signal	100%
Cc1ccc(C(=O)Nc2ccc(CN3CCN(C)CC3)c(C(F)(F)F)c2)cc1C#Cc1cnc2cccnn12	enzyme activity, inhibitor	23.5 nM	remaining activity	100%
CC(C)(C)c1nc2c(s1)c1nc(N)ncc1c1ccc(NS(=O)(=O)c3c(F)cccc3F)c(F)c12	enzyme activity, inhibitor, radiometric	1 µM	remaining activity	96%
CNC(=O)c1cc(Oc2ccc(NC(=O)Nc3ccc(Cl)c(C(F)(F)F)c3)cc2)ccn1	cell-free assay	0.5 µM	remaining signal	95.4%
CS(=O)(=O)c1cc(C2(NC(=O)c3cncc4c3cnn4-c3ccc(F)cc3)CC2)ccn1	cell-free assay, competition with immobilised ligand	1 µM	remaining binding	100%
O=C1Nc2ccc(Cl)cc2C1=Cc1cc(Cl)c(O)c(Cl)c1	cell-free assay	0.5 µM	remaining signal	103%
Nc1c(C(=O)NCc2ccc(C(=O)NCCCC3CCCCC3)cc2)cnn1-c1ccccc1	cell-free assay, competition with immobilised ligand	0.1 µM	remaining binding	100%
Cc1cnc(NC2CCOCC2)nc1-n1cnc(C(=O)NC(CN)c2cc(F)cc(Cl)c2)c1 (centres unmarked)	enzyme activity, inhibitor, radiometric	1 µM	remaining activity	101%
Cc1nc(N2CC[C@@H](O)C2)ncc1-c1cc(C(F)(F)F)cc2[nH]ncc12	binding, competition with immobilised ligand	1 µM	remaining binding	96%
Nc1ncnc2occ(-c3ccc(NC(=O)Nc4cc(C(F)(F)F)ccc4F)cc3)c12	cell-free assay, inhibitor	20 µM	remaining signal	1.6%
O=C(O)[C@@H]1[C@@H](Cn2nnc3ccccc3c2=O)CC[C@H]1C(=O)c1ccc(OCCC2CCOCC2)cc1	cell-free assay, competition with immobilised ligand	1 µM	remaining binding	100%
N[C@H]1CCN(c2nccc(-c3cnn4ncccc34)n2)C1	binding	1 µM	remaining binding	100%
O=C(NS(=O)(=O)c1ccc(NCC2CCOCC2)c([N+](=O)[O-])c1)c1ccc(N2CCN(Cc3ccc(C(F)(F)F)cc3-c3ccc(Cl)cc3)CC2)cc1Oc1cnc2[nH]ccc2c1	cell-free assay, competition with immobilised ligand	1 µM	remaining binding	100%
COc1cc2ncnc(Nc3ccc(Oc4ccccc4)cc3C)c2cc1OC	enzyme activity, inhibitor	1 µM	inhibition	-2%
